The term inhibition denotes the relative decrease from the control value, in per cent.

The whole screen tested about 200,000 compounds, of which about 2,000 (1%) were called active. The full list was thinned out, with actives kept by preference. A number with no mark means an inactive call.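 The calls were made as follows: active = inhibition above the campaign mean inhibition of all tested compounds plus 3 SD (cut at about 20% in these data); inactive = the rest.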

Neuropeptide Y receptor type 1 (Homo sapiens), sequence (P25929 whole entry, looked up): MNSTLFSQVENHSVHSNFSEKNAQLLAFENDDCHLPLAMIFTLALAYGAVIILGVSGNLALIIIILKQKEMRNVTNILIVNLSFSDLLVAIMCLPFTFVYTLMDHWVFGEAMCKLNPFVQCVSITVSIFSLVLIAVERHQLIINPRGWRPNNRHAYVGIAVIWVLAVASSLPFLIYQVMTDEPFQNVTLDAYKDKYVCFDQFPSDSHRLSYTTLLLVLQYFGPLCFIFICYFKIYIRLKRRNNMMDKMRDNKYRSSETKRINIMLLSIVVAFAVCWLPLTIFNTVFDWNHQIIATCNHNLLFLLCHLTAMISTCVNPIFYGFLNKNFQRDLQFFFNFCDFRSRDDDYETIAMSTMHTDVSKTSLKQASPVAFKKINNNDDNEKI

This assay concerns the target Neuropeptide Y receptor type 1 (Homo sapiens) (UniProt P25929). Kind of assay: blockers of human neuropeptide Y Y1 receptor – cell-based, primary screen (AID 1040).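 Also: 0% = DMSO wells given NPY plus isoproterenol and 100% = isoproterenol alone without NPY.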 The conditions noted are these: HEK293-CNG Y1 cells, membrane potential fluorescence; at 3.6 µM; hits give high values; NPY at EC95, then isoproterenol. Summed up:
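Material: HEK293 Y1/CNG channel cell line; also added: NPY (25 nM), isoproterenol (1 µM), Ro 20-1724 (25 µM); doses: one concentration, 3.6 µM, in 0.4% DMSO; schedule: compound incubation 1 h at room temperature, readout 45 min post-stimulation; technique: membrane potential fluorescence; measure: fluorescence ratio normalized to % inhibition between controls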
For the compound `CC(C)C(c1nnnn1C1CCCC1)N1CCN(c2ccccc2F)CC1` (stereo not given), the inhibition is 10.8%. The figure for `CCN1CCN(C(C(=O)NC2CCCC2)c2cc3c(cc2[N+](=O)[O-])OCO3)CC1` (stereo not given) is -0.35%; for `c1ccc2c(NC3C4CC5CC(C4)CC3C5)nc(N3CCOCC3)nc2c1` (stereo not given) it is 31.8% (active).

For the compound `O=C(Nc1ccncc1)c1cc(-c2ccccn2)nc2ccc(Br)cc12`, the inhibition is -2.88%. The figure for `NNC(=O)c1cnn(-c2ccccc2)c1C(F)(F)F` is 3.72%; for `Cc1c(CN2CCCC(C(=O)c3cccc(Cl)c3)C2)c(=O)n(-c2ccccc2)n1C` (stereo not given) it is -2.25%. For `CC(C)(C)NCc1cc(Br)ccc1OC1CCCC1` the value was 37.7% (active); for `COc1ccc2[nH]c3c(=O)n(Cc4ccco4)cnc3c2c1`, 1.7%; for `Cc1cc(C)nc(SC2CCCCC2NS(=O)(=O)c2ccc(Cl)cc2)n1` (stereo not given), 4.03%. The figure for `Cc1nc(Nc2ccc(S(=O)(=O)N3CCCC3)cc2)c2nnn(Cc3ccccc3)c2n1` is -11%; for `Cc1ccc(OCC(=O)N/N=C\c2ccco2)c(C)c1` it is 7.4%; for `O=C(NCCc1ccc(F)cc1)c1n[nH]c2ccccc12` it is -0.22%.

In the case of `Cc1cc2nc(-c3ccc(NC(=O)c4cccnc4)cc3)oc2cc1C`, the inhibition was 29.8% (active). As for `C/C(=N\N)c1c(-c2ccccc2)c2cc(Br)ccc2[nH]c1=O`, the inhibition was -0.69%.

For the compound `CCOC(=O)Nc1ccccc1N1C(=O)c2ccccc2C1=O`, the inhibition is -3.15%. Consider `Cc1ccc(-n2nc3cc(C)c(NC(=O)c4cccnc4)cc3n2)cc1`, for which the inhibition is -4.27%. For `COCCn1c(-c2ccc(OC)c(OC)c2)nc2ccccc21` the value was 1.65%; for `Cc1ccc(OCC(=O)Nn2cnc3ccccc32)cc1`, 8.06%; for `Cc1cnc(C(=O)OCC(=O)NCCCc2ccccc2)cn1`, 2.73%. For the compound `O=C(NC(=S)Nc1cccc(-c2ccc(CO)o2)c1)c1cccs1`, the inhibition is 4.06%. Turning to `CCCc1[nH]nc2c1C(c1ccc(Br)s1)C(C#N)=C(N)O2` (stereo not given), the inhibition was 68.6% (active). On to `COc1cc(CNC2CCCCC2)c(Br)cc1OC1CCCC1`, for which the inhibition was -5.34%. For `O=C1c2cccnc2C(Nc2ccc(S(=O)(=O)N3CCCCCC3)cc2)N1Cc1ccccc1` (stereo not given), the inhibition was 30.7% (active). The figure for `Cc1nc(-c2ccccc2)sc1C(=O)/C=C/N(C)C` is 6.13%; for `COC(=O)c1ccc(CSc2ccccc2C)o1` it is -3.04%; for `COc1ccc(N2CCN(CCCNC(=O)C3CCN(S(=O)(=O)N4CCOCC4)CC3)CC2)cc1` it is -2.61%. The figure for `COc1cc(OC)c(C(=O)Nc2ccccc2-c2ccccc2)cc1OC` is 2.51%; for `COCCNc1nc2nonc2nc1N1CCCC1c1nccs1` (stereo not given) it is 0.14%; for `CCOC(=O)CSc1nc2c(sc(=S)n2CCc2ccccc2)c(=O)n1Cc1ccco1` it is 34.8% (active). As for `CCOC(=O)c1cn(Cc2cccc(C)c2)nn1`, the inhibition is -0.81%. Take `CC(=O)Nc1cccc(-c2nc3ccccc3s2)c1C`: the inhibition is 3.27%. For the compound `Cc1ccc(S(=O)(=O)N(C)CC(=O)OCC(=O)N2CC(=O)Nc3ccccc32)cc1`, the inhibition is 1.33%. `C/C(=N\Nc1ncc(Cl)cc1Cl)c1cccs1`: the inhibition is 4.59%. For `O=S(=O)(NCCSc1ccccn1)c1ccc(Cl)cc1` the value was 7.92%; for `Cc1ccc(S(=O)(=O)CC(=O)Nc2c(C)n(C)n(-c3ccccc3)c2=O)cc1`, 1%. For `O=S(=O)(Cc1ccccc1)c1nc2ccccc2n1Cc1ccccn1` the value was -1.06%. The figure for `Cc1cccc(NC(=S)NC23CN4CN(CN(C4)C2)C3)c1` is -0.45%; for `COc1ccc(-c2[nH]ncc2/C=N/NC(=O)c2cc(Br)ccc2O)c(OC)c1` it is 4.29%.

Turning to `O=C(Cc1cccs1)N(CC1CCCO1)C1(C(=O)NC2CCCCC2)CCCCC1` (stereo not given), the inhibition is 50.3% (active). Take `O=C(O)CCc1nc2cc(Cl)ccc2n(Cc2ccccc2)c1=O`: the inhibition was 5.7%. The figure for `CCOC(=O)c1cnn(Cc2ccccc2Cl)c1N` is -2.37%; for `CCS(=O)(=O)n1nc(-c2ccccc2)nc1SCc1ccccc1` it is 28.2% (active); for `Cc1ccccc1-c1n[nH]c(=S)n1C` it is 1.64%. For the compound `O=C(Nc1cccc(F)c1)c1ccc(S(=O)(=O)N2CCCC2)cc1`, the inhibition was -0.82%. Consider `Cc1ccc(S(=O)(=O)/N=C(\N)c2ccc(F)cc2)cc1`, for which the inhibition is -5.62%. Consider `CCCN(CC(=O)Nc1ccc(C(N)=O)cc1)CC(=O)Nc1ccccc1C`, for which the inhibition was -0.18%. For `COc1ccc(NC(=O)/C(C#N)=C\c2cc(OC)c(OCc3ccc(C(=O)O)cc3)cc2Br)cc1` the value was 2.86%; for `O=C(Nc1ccc2ccccc2c1)/C(=C/c1cccc(Br)c1)NC(=O)c1ccco1`, 7.08%; for `COc1cc(OC)cc(-c2nnc(SCC(=O)Nc3ccc(C(=O)O)cc3)s2)c1`, -5.61%. On to `CC(=O)N1CCN(S(=O)(=O)c2cccc(C(=O)NC3CCC(C)CC3)c2)CC1` (stereo not given), for which the inhibition is 1.65%. The figure for `CCCOC(=O)c1[nH]c2c(c1C)C(=O)CC(c1cccs1)C2` (stereo not given) is 33.9% (active); for `OC(COc1cccc(OCC(O)CN2CCCC2)c1)CN1CCCC1` (stereo not given) it is 6.73%; for `Nc1ccc(Cl)c(S(=O)(=O)Nc2ccccc2Cl)c1` it is -0.95%. The figure for `Cc1ccc(-c2cc(C(=O)N3CCc4ccccc4C3)no2)cc1` is 28.6% (active); for `Cc1ccc(Cl)cc1N1CCN(C(=O)c2cccc3c(=O)c(C)c(-c4ccccc4)oc23)CC1` it is 4.2%; for `OCCCN1c2ccccc2Nc2nnc(-c3ccccc3)cc21` it is -7.91%. For the compound `COc1ccc(OC)c(CNC(=O)C2CCCN(c3nc4ccccc4o3)C2)c1` (stereo not given), the inhibition is 7.8%.

For the compound `CC(C)N(C(=O)CSc1nc(COc2ccccc2)nc2ccccc12)C(C)C`, the inhibition is 3.31%. With `OCCC1CN(Cc2cccc(OC3CCCC3)c2)CCN1Cc1ccsc1` (stereo not given), the inhibition was 7.81%.

As for `O=C(/C=C\c1cn(-c2ccccc2)nc1-c1cccs1)N1CCOCC1`, the inhibition was 4.67%.

Consider `CCN1CCN(c2ccc([N+](=O)[O-])cc2C(=O)c2ccc(Cl)cc2)CC1`, for which the inhibition was 36.6% (active). The figure for `COc1ccccc1OCc1ccc(C(=O)N2CCN(C)CC2)o1` is 6.16%. For `Cc1cc(C)cc(C(=O)NC(=S)Nc2ccc3[nH]c(=O)[nH]c3c2)c1` the value was 6.81%; for `Cc1ccc(N2C(=O)C3CC3C2=O)cc1` (stereo not given), -4.56%.

With `NS(=O)(=O)c1ccc(CCNC(=O)c2ccc([N+](=O)[O-])cc2[N+](=O)[O-])cc1`, the inhibition is 0.19%.

Turning to `Cc1ccc(-n2nc3ccc(NC(=O)/C=C/c4ccco4)cc3n2)cc1C`, the inhibition is 6.59%. For the compound `CCN1CCN(CCNC(=O)c2ccc(/C=C3/Sc4ccccc4N(Cc4cccc(C)c4)C3=O)cc2)CC1`, the inhibition is 23.1% (active). The figure for `CN(C)c1ccc(C(CNC(=O)c2ccc(F)cc2)c2c[nH]c3ccccc23)cc1` (stereo not given) is -7.11%. The figure for `CCC(=O)Nc1ccc(S(=O)(=O)NCC2CCCO2)cc1` (stereo not given) is -5.94%. For the compound `COC(=O)c1ccc(COC(=O)c2cnccn2)cc1`, the inhibition is -0.5%. `CCc1cccc(NC(=O)CCNS(=O)(=O)c2cccc3nonc23)c1`: the inhibition is 0.89%. For `CCCCn1nc(C(=O)N2CCc3ccccc32)c2ccccc2c1=O` the value was 28.5% (active). Regarding `O=C(CSc1nc2cc3c(cc2c(=O)n1CCC1=CCCCC1)OCO3)NCc1ccco1`, the inhibition is 26.8% (active). For `Cc1nnc(SCC(=O)N2c3ccccc3C(C)(c3ccc(Cl)cc3)CC2(C)C)s1` (stereo not given) the value was 16.7%. The figure for `COc1ccc(/C=N/NC(=O)Cn2cc(C(F)(F)F)ccc2=O)cc1` is 0.12%; for `Cc1coc(C)c1C(=O)CC1(O)C(=O)N(C)c2ccc(Cl)cc21` (stereo not given) it is 1.88%; for `COc1ccc(NC(=O)CCNS(=O)(=O)c2ccc3c(c2)c(=O)n(C)c(=O)n3C)cc1OC` it is 5.39%. The figure for `CC(Oc1ccccc1F)C(=O)NN` (stereo not given) is 2.86%; for `O=C(O)CCCCOn1ccnc1` it is 4.94%; for `C/C(=C\c1ccccc1)C1NC(=O)c2c(sc3c2CCCC3)N1` (stereo not given) it is -4.04%. As for `O=C(CSc1nc2ccc(Nc3nc(N4CCOCC4)nc(N4CCOCC4)n3)cc2s1)NCc1ccco1`, the inhibition was 2.78%. Regarding `COc1ccc2nc(Nc3nc4ccc(NC(C)=O)cc4s3)sc2c1`, the inhibition was -4.47%. Turning to `ClC1(Cl)CC1CSc1ncn[nH]1` (stereo not given), the inhibition is 3.1%.

On to `COc1ccccc1C1C2=C(COC2=O)Nc2cc3c(cc21)OCO3` (stereo not given), for which the inhibition was 36.2% (active). For `O=C(CN1C2=NCCN2c2ccccc21)c1cccs1` the value was 3.06%; for `Cc1nn(Cc2ccccc2)c(C)c1C(=O)NCCN1C(=O)S/C(=C\c2ccc(F)cc2)C1=O`, -0.53%. For `CCOC(=O)c1[nH]c2c(c1C)C(=O)CC(c1ccc(N(C)C)cc1)C2` (stereo not given), the inhibition was 6.58%. For `O=c1c2ccccc2nc2n1C1(CCCCC1)Cc1ccccc1-2` the value was 32% (active); for `O=C(Nc1ccc(NC(=O)c2ccco2)c(Cl)c1)c1cccc([N+](=O)[O-])c1`, 0.59%. The figure for `Cn1c(=O)c2c(ncn2CCc2ccccc2)n(C)c1=O` is -0.86%. In the case of `Fc1ccccc1Cn1cnc(NC(=S)NCCc2ccccc2)n1`, the inhibition is 0.55%.

`Cc1ccc(OCC(=O)NC(C)c2ccccc2)c([N+](=O)[O-])n1` (stereo not given): the inhibition is 19.9%.

`NC(=O)c1ccc(NC(=O)COC(=O)C(Cc2ccccc2)NC(=O)c2ccccc2)cc1` (stereo not given): the inhibition was 4.77%.

In the case of `CCC/C=C(\CCC)C(NC(=O)Cc1ccccc1)c1ccc(C(=O)OC)cc1` (stereo not given), the inhibition is 26.8% (active). The figure for `O=C1c2cccc3cccc(c23)C(=O)N1CCCCCc1n[nH]c(=S)o1` is 5.39%.

Values taken from PubChem BioAssay AID1040 (The Scripps Research Institute Molecular Screening Center, 2008).
